Results from ChEMBL document CHEMBL2034864, “Synthesis, characterization, antimicrobial activities and QSAR studies of some 10a-phenylbenzo[b]indeno[1,2-e][1,4]thiazin-11(10aH)-ones” (2012).
Converted amounts (≈) assume the structure as drawn. The source made the active and inactive calls. No cut-off for these calls is given here.

Tests used:
[1] = tested on: Bacillus subtilis; assay: Antibacterial activity against Bacillus subtilis MTCC 441 after 24 hrs by serial dilution technique; assay type: functional; settings: for MIC: Bacillus subtilis, MTCC 441, 24 h
Method in brief: (§1)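 Compounds were dissolved in DMSO as stock, diluted to 100 µg/mL in Luria broth, then two-fold serially diluted from 100 to 1.56 µg/mL. Bacteria were grown in Luria broth at 37 °C, centrifuged and washed three times with PBS. They were inoculated into each dilution in triplicate and incubated 24 h at 37 °C. Growth was read visually and spectrophotometrically. Controls were penicillin, streptomycin and DMSO. MIC is in µmol/mL.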

[2] = tested on: Staphylococcus aureus; assay: Antibacterial activity against Staphylococcus aureus MTCC 7443 after 24 hrs by serial dilution technique; assay type: functional; settings: for MIC: Staphylococcus aureus, MTCC 7443, 24 h; method in brief: as §1
[3] = tested on: Escherichia coli; assay: Antibacterial activity against Escherichia coli MTCC 42 after 24 hrs by serial dilution technique; assay type: functional; settings: for MIC: Escherichia coli, MTCC 42, 24 h; method in brief: as §1
[4] = tested on: Pseudomonas aeruginosa; assay: Antibacterial activity against Pseudomonas aeruginosa MTCC 7952 after 24 hrs by serial dilution technique; assay type: functional; settings: for MIC: Pseudomonas aeruginosa, MTCC 7952, 24 h; method in brief: as §1
[5] = tested on: Candida albicans; assay: Antifungal activity against Candida albicans MTCC 183 after 72 hrs by serial dilution technique; assay type: functional
Method in brief: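 Compounds were dissolved in DMSO as stock, diluted to 100 µg/mL in potato dextrose broth, then two-fold serially diluted from 100 to 1.56 µg/mL. Fungi were grown in Sabouraud dextrose broth at 28 °C: A. fumigatus for 2–3 weeks, C. albicans for 48 h. Spores were centrifuged, washed in sterile water and inoculated in triplicate, then incubated 72 h at 28 °C. MIC was assigned by CFU assay. Controls were fluconazole and DMSO.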

[6] = tested on: Aspergillus fumigatus; assay: Antifungal activity against Aspergillus fumigatus MTCC 2550 after 72 hrs by serial dilution technique
[7] = Candida albicans, MTCC 183, 72 h
[8] = Aspergillus fumigatus, MTCC 2550, 72 h

Compound | -logMIC [1] | MIC [1] [µM] | -logMIC [2] | MIC [2] [µM] | -logMIC [3] | MIC [3] [µM] | -logMIC [4] | MIC [4] [µM] | -logMIC [5] | MIC [5, 7] [µM] | -logMIC [6] | MIC [6, 8] [µM] | MIC [5] | MIC [6]
COc1ccc2c(c1)SC1(c3ccc(C)cc3)C(=O)c3ccccc3C1=N2 (stereo unspecified) | 1.17 | 67.3 (≈ 25 µg/mL) | 0.87 | 135 (≈ 50 µg/mL) | 2.38 | 4.2 (≈ 1.56 µg/mL) | 1.47 | 33.6 (≈ 12.5 µg/mL) | 1.77 | 16.8 (≈ 6.24 µg/mL) | 1.17 | 67.3 (≈ 25 µg/mL) | – | –
O=C1c2ccccc2C2=Nc3ccccc3SC12c1ccc(Cl)cc1 (stereo unspecified) | 1.46 | 34.6 (≈ 12.5 µg/mL) | 0.86 | 138 (≈ 50.1 µg/mL) | 2.37 | 4.3 (≈ 1.56 µg/mL) | – | – | – | – | – | – | inactive | inactive
O=C1c2ccccc2C2=Nc3ccccc3SC12c1ccccc1 (stereo unspecified) | 1.12 | 76.4 (≈ 25 µg/mL) | 0.82 | 153 (≈ 50 µg/mL) | 1.42 | 38.2 (≈ 12.5 µg/mL) | 1.42 | 38.2 (≈ 12.5 µg/mL) | 1.12 | 76.4 (≈ 25 µg/mL) | 1.12 | 76.4 (≈ 25 µg/mL) | – | –
Cc1ccc(C23Sc4cc(Br)ccc4N=C2c2ccccc2C3=O)cc1 (stereo unspecified) | 1.53 | 29.8 (≈ 12.5 µg/mL) | 0.92 | 119 (≈ 50.1 µg/mL) | 1.23 | 59.4 (≈ 25 µg/mL) | 1.23 | 59.4 (≈ 25 µg/mL) | 0.92 | 119 (≈ 50.1 µg/mL) | 0.92 | 119 (≈ 50.1 µg/mL) | – | –
COc1ccc(C23Sc4cc(C)ccc4N=C2c2ccccc2C3=O)cc1 (stereo unspecified) | 1.47 | 33.6 (≈ 12.5 µg/mL) | 1.17 | 67.3 (≈ 25 µg/mL) | 1.17 | 67.3 (≈ 25 µg/mL) | 1.17 | 67.3 (≈ 25 µg/mL) | 1.47 | 33.6 (≈ 12.5 µg/mL) | 0.87 | 135 (≈ 50 µg/mL) | – | –
COc1ccc2c(c1)SC1(c3ccccc3)C(=O)c3ccccc3C1=N2 (stereo unspecified) | 1.15 | 70 (≈ 25 µg/mL) | 0.85 | 140 (≈ 50 µg/mL) | – | – | 1.46 | 35 (≈ 12.5 µg/mL) | – | – | – | – | inactive | inactive
CN[C@@H]1[C@H](O[C@H]2[C@H](O[C@H]3[C@H](O)[C@@H](O)[C@H](N=C(N)N)[C@@H](O)[C@@H]3N=C(N)N)O[C@@H](C)[C@]2(O)C=O)O[C@@H](CO)[C@H](O)[C@H]1O [STREPTOMYCIN] | – | 10.7 (≈ 6.22 µg/mL) | – | 10.7 (≈ 6.22 µg/mL) | – | 5.3 (≈ 3.08 µg/mL) | – | 2.6 (≈ 1.51 µg/mL) | – | – | – | – | – | –
Cc1ccc(C23Sc4cc(C)ccc4N=C2c2ccccc2C3=O)cc1 (stereo unspecified) | 0.85 | 141 (≈ 50 µg/mL) | – | – | 1.45 | 35.2 (≈ 12.5 µg/mL) | 1.15 | 70.4 (≈ 25 µg/mL) | 1.15 | 70.4 (≈ 25 µg/mL) | 0.85 | 141 (≈ 50 µg/mL) | – | –
CC1(C)S[C@@H]2[C@H](NC(=O)Cc3ccccc3)C(=O)N2[C@H]1C(=O)O [PENICILLIN G] | – | 4.6 (≈ 1.54 µg/mL) | – | 4.6 (≈ 1.54 µg/mL) | – | 37.4 (≈ 12.5 µg/mL) | – | 18.7 (≈ 6.25 µg/mL) | – | – | – | – | – | –
O=C1c2ccccc2C2=Nc3ccc(Br)cc3SC12c1ccccc1 (stereo unspecified) | 1.21 | 61.7 (≈ 25.1 µg/mL) | 0.91 | 123 (≈ 50.1 µg/mL) | 1.21 | 61.7 (≈ 25.1 µg/mL) | 1.81 | 15.4 (≈ 6.26 µg/mL) | 1.51 | 30.8 (≈ 12.5 µg/mL) | 1.51 | 30.8 (≈ 12.5 µg/mL) | – | –
OC(Cn1cncn1)(Cn1cncn1)c1ccc(F)cc1F [FLUCONAZOLE] | – | – | – | – | – | – | – | – | – | 10.1 (≈ 3.09 µg/mL) | – | 10.1 (≈ 3.09 µg/mL) | – | –
COc1ccc(C23Sc4cc(OC)ccc4N=C2c2ccccc2C3=O)cc1 (stereo unspecified) | 2.4 | 4 (≈ 1.55 µg/mL) | 1.79 | 16.1 (≈ 6.24 µg/mL) | 1.79 | 16.1 (≈ 6.24 µg/mL) | – | – | 1.19 | 64.5 (≈ 25 µg/mL) | 1.19 | 64.5 (≈ 25 µg/mL) | – | –
Cc1ccc(C23Sc4ccccc4N=C2c2ccccc2C3=O)cc1 (stereo unspecified) | 1.14 | 73.2 (≈ 25 µg/mL) | 0.53 | 293 (≈ 100 µg/mL) | – | – | 1.14 | 73.2 (≈ 25 µg/mL) | – | – | – | – | inactive | inactive
Cc1ccc2c(c1)SC1(c3ccc(Cl)cc3)C(=O)c3ccccc3C1=N2 (stereo unspecified) | 1.18 | 66.5 (≈ 25 µg/mL) | – | – | 1.18 | 66.6 (≈ 25 µg/mL) | 1.18 | 66.6 (≈ 25 µg/mL) | 1.18 | 66.6 (≈ 25 µg/mL) | 0.88 | 133 (≈ 50.1 µg/mL) | – | –
COc1ccc(C23Sc4ccccc4N=C2c2ccccc2C3=O)cc1 (stereo unspecified) | – | – | 0.85 | 140 (≈ 50 µg/mL) | 1.15 | 70 (≈ 25 µg/mL) | – | – | – | – | – | – | inactive | inactive
O=C1c2ccccc2C2=Nc3ccc(Br)cc3SC12c1ccc(Cl)cc1 (stereo unspecified) | 1.55 | 28.4 (≈ 12.5 µg/mL) | 2.15 | 7.1 (≈ 3.13 µg/mL) | 1.24 | 56.9 (≈ 25.1 µg/mL) | 1.24 | 57 (≈ 25.1 µg/mL) | 1.55 | 28.4 (≈ 12.5 µg/mL) | 1.55 | 28.4 (≈ 12.5 µg/mL) | – | –
COc1ccc(C23Sc4cc(Br)ccc4N=C2c2ccccc2C3=O)cc1 (stereo unspecified) | 2.15 | 7.1 (≈ 3.1 µg/mL) | 2.15 | 7.1 (≈ 3.1 µg/mL) | 1.84 | 14.3 (≈ 6.24 µg/mL) | 1.24 | 57.4 (≈ 25 µg/mL) | 1.84 | 14.3 (≈ 6.24 µg/mL) | 1.84 | 14.3 (≈ 6.24 µg/mL) | – | –
Cc1ccc2c(c1)SC1(c3ccccc3)C(=O)c3ccccc3C1=N2 (stereo unspecified) | 0.83 | 146 (≈ 50 µg/mL) | 2.35 | 4.5 (≈ 1.54 µg/mL) | – | – | 1.13 | 73.3 (≈ 25 µg/mL) | 1.44 | 36.6 (≈ 12.5 µg/mL) | 1.14 | 73.2 (≈ 25 µg/mL) | – | –
COc1ccc2c(c1)SC1(c3ccc(Cl)cc3)C(=O)c3ccccc3C1=N2 (stereo unspecified) | 1.5 | 31.9 (≈ 12.5 µg/mL) | 1.8 | 15.9 (≈ 6.23 µg/mL) | 1.19 | 63.9 (≈ 25 µg/mL) | 1.19 | 63.9 (≈ 25 µg/mL) | 1.5 | 31.9 (≈ 12.5 µg/mL) | 1.5 | 31.9 (≈ 12.5 µg/mL) | – | –
